Measured values from ChEMBL document CHEMBL2074053, “Modified jatrophane diterpenes as modulators of multidrug resistance from Euphorbia dendroides L” (Bioorg Med Chem, 2003).
One block for each compound: values may come before it.

Experiments:
Format in all cases: functional, cell-based
Settings in all cases: k562/r7, 5 µM
[1] = target: T1, ATP-dependent translocase ABCB1 (Homo sapiens, UniProt P08183); test: TP_TRANSPORTER: inhibition of Daunomycin efflux (Daunomycin: 10 uM, Terracinolide L: 5 uM) in K562/R7 cells
Outline: (§1)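 Cells washed twice in ice-cold PBS and held on ice. Intracellular daunomycin read by flow cytometry. Efflux inhibition is the fluorescence shift relative to 2 µM cyclosporin A as positive control. Duplicates, at least three separate experiments.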

[2] = target: T1, ATP-dependent translocase ABCB1; test: TP_TRANSPORTER: inhibition of Daunomycin efflux (Daunomycin: 10 uM, 13alpha-OH Terracinolide B: 5 uM) in K562/R7 cells; outline: as §1
[3] = target: T1, ATP-dependent translocase ABCB1; test: TP_TRANSPORTER: inhibition of Daunomycin efflux (Daunomycin: 10 uM, 13alpha-OH Terracinolide G: 5 uM) in K562/R7 cells; outline: as §1
[4] = target: T1, ATP-dependent translocase ABCB1; test: TP_TRANSPORTER: inhibition of Daunomycin efflux (Daunomycin: 10 uM, Epiabeodendroidin F: 5 uM) in K562/R7 cells; outline: as §1
[5] = target: T1, ATP-dependent translocase ABCB1; test: TP_TRANSPORTER: inhibition of Daunomycin efflux (Daunomycin: 10 uM, Terracinolide B: 5 uM) in K562/R7 cells; outline: as §1
[6] = target: T1, ATP-dependent translocase ABCB1; test: TP_TRANSPORTER: inhibition of Daunomycin efflux (Daunomycin: 10 uM, Terracinolide K: 5 uM) in K562/R7 cells; outline: as §1
[7] = target: T1, ATP-dependent translocase ABCB1; test: TP_TRANSPORTER: inhibition of Daunomycin efflux (Daunomycin: 10 uM, Terracinolide C: 5 uM) in K562/R7 cells; outline: as §1

T1 sequence (P08183 whole entry): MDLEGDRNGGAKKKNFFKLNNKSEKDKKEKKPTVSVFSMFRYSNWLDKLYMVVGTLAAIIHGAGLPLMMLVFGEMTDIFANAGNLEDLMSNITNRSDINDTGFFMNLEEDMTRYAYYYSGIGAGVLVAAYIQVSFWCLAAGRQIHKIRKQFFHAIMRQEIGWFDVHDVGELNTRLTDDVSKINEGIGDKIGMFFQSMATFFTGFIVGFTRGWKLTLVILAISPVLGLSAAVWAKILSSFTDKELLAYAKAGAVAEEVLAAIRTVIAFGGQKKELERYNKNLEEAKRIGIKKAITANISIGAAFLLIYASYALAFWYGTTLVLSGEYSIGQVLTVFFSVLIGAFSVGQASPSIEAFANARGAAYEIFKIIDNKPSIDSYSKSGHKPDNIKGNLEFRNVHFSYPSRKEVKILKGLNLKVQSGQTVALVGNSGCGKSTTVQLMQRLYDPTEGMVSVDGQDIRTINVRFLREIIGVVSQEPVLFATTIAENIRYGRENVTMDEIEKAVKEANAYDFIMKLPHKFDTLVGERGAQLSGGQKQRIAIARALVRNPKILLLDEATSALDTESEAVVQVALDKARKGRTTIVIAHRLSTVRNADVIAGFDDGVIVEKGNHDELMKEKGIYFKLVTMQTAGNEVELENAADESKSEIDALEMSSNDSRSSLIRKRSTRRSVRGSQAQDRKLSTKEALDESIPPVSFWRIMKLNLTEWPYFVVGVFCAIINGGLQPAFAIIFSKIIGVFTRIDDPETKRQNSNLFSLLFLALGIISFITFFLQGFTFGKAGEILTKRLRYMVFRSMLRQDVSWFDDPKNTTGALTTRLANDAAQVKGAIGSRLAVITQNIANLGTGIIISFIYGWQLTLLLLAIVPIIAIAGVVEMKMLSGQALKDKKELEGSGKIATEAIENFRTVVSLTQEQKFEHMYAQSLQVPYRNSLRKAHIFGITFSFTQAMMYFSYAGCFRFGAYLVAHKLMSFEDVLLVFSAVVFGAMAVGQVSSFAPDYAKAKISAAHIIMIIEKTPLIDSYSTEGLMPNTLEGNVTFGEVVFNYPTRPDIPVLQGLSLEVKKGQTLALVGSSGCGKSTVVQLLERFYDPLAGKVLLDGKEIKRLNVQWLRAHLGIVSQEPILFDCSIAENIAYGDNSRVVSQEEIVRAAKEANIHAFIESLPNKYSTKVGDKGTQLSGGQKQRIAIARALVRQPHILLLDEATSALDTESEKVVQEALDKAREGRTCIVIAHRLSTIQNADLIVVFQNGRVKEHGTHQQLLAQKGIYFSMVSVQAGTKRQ

SMILES: CC(=O)O[C@H]1[C@@H](OC(C)=O)C(C)(C)/C=C/[C@H](C)C(=O)[C@@]2(OC(C)=O)C[C@@](C)(O)[C@H](OC(C)=O)[C@@H]2[C@H]2OC(=O)CC[C@@]2(OC(=O)C(C)C)[C@@H]1OC(=O)C(C)C
Activity [1]: is not an inhibitor [-]

SMILES: CC(=O)O[C@H]1[C@@H](OC(C)=O)C(C)(C)/C=C/[C@@](C)(O)C(=O)[C@@]2(OC(C)=O)C[C@@](C)(OC(C)=O)[C@H](OC(C)=O)[C@@H]2[C@H]2OC(=O)CC[C@@]2(OC(C)=O)[C@@H]1OC(=O)C(C)C
Activity [2]: inhibitor [+]

SMILES: CC(=O)O[C@H]1[C@@H](OC(C)=O)C(C)(C)/C=C/[C@@](C)(O)C(=O)[C@@]2(O)C[C@@](C)(OC(C)=O)[C@H](OC(C)=O)[C@@H]2[C@H]2OC(=O)CC[C@@]2(OC(C)=O)[C@@H]1OC(=O)C(C)C
Activity [3]: inhibitor [+]

SMILES: C=C1[C@H](OC(=O)c2ccccc2)[C@@H](OC(C)=O)[C@@H](OC(C)=O)C(C)(C)/C=C/[C@H](C)[C@]2(O)C[C@@](C)(O)[C@H](OC(C)=O)[C@@H](C2=O)[C@H]1OC(=O)C(C)C [EPIABEODENDROIDIN F]
Activity [4]: inhibitor [+]

SMILES: CC(=O)O[C@H]1[C@@H](OC(C)=O)C(C)(C)/C=C/[C@H](C)C(=O)[C@@]2(OC(C)=O)C[C@@](C)(O)[C@H](OC(C)=O)[C@@H]2[C@H]2OC(=O)CC[C@@]2(OC(C)=O)[C@@H]1OC(=O)C(C)C [TERRACINOLIDE K]
Activity [6]: inhibitor [+]

Continued, values first:

Activity [5]: inhibitor [+]
SMILES: CC(=O)O[C@H]1[C@@H](OC(C)=O)C(C)(C)/C=C/[C@H](C)C(=O)[C@@]2(OC(C)=O)C[C@@](C)(OC(C)=O)[C@H](OC(C)=O)[C@@H]2[C@H]2OC(=O)CC[C@@]2(OC(C)=O)[C@H]1OC(=O)C(C)C [TERRACINOLIDE B]

Activity [7]: inhibitor [+]
SMILES: CC(=O)O[C@H]1[C@@H](OC(C)=O)C(C)(C)/C=C/[C@H](C)C(=O)[C@@]2(OC(C)=O)C[C@@](C)(OC(C)=O)[C@H](O)[C@@H]2[C@H]2OC(=O)CC[C@@]2(OC(C)=O)[C@@H]1OC(=O)C(C)C [TERRACINOLIDE C]
